Assay outcomes deposited in PubChem BioAssay by Johns Hopkins Ion Channel Center.
TRPC6 inh = mouse TRPC6 channel inhibitors, primary screen, cell-based, HEK293, membrane potential dye; Short transient receptor potential channel 6 (Mus musculus), Q61143; ACh-evoked depolarization; hits give low values; B-score at 10 µM; 310,000 tested, 1.1% active;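 active = B-score under library mean minus 3 SD, initial fluorescence not abnormally high, positive integrated signal ratio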;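 also: B-score derived from integrated fluorescence ratio over the kinetic read; more negative B-score means stronger inhibition of depolarization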
TRPC4 inh = inhibitors of mouse TRPC4 channel, primary screen, Fluo4 calcium, HEK293 TRPC4beta/mu-opioid cells. Short transient receptor potential channel 4 (Mus musculus), Q9QUQ5. DAMGO-evoked Fluo4 calcium flux; hits give low values. B-score at 10 µM. 300,000 tested, 0.39% active;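 active = B-score over 3 SD under the library average, no early fluorescence shift, positive overall ratio signal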
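Test system – stable TRPC4beta/mu-opioid receptor HEK293 cells · Probe or stimulus – DAMGO, a submaximal dose followed by a maximal one · Dosing – one concentration per compound · Signal – Fluo4 calcium fluorescence by kinetic imaging, 5 s 1 Hz baseline · Evaluation – per-well B score of integrated baseline-normalized Fluo4 ratio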
TRPC4 act = activators of mouse TRPC4 channel, primary screen, Fluo4 calcium, HEK293 TRPC4beta/mu-opioid cells | AID 2237, 2010 | 310,000 tested, 0.49% active | B-score at 10 µM | Fluo4 calcium fluorescence; hits give high values;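 active = B-score above 5 SD of library B-scores, and initial fluorescence ratio not above library mean plus 5 SD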;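 also: positive B-score marks a calcium rise read as TRPC4 activation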
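Assay system: HEK293 stable line with TRPC4beta plus mu-opioid receptor; schedule: 45 min room-temperature Fluo4 loading, 110 s read; technique: kinetic Fluo4 calcium fluorescence; evaluation: integrated baseline-normalised fluorescence ratio, converted to per-well B score; controls: buffer (low) and maximal DAMGO (high)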
TRPC6 act = mouse TRPC6 channel activators, primary screen, cell-based, HEK293, membrane potential dye; HEK293-TRPC6 membrane potential dye fluorescence; hits give high values; B-score at 10 µM; 310,000 tested, 0.13% active; AID 2550, 2010;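 active = B-score of the integrated fluorescence ratio above library mean plus 3 SD, and starting fluorescence ratio within library mean plus 5 SD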;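 also: higher score means more depolarization so channel activation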
TRPC4 potent = positive allosteric modulators of TRPC4, primary screen, cell-based, mouse TRPC4beta, HEK293 mu-opioid, Fluo-4 calcium | DAMGO EC20, Fluo-4 Ca2+ flux; hits give high values | 310,000 tested, 0.42% active | B-score at 10 µM | Short transient receptor potential channel 4 (Mus musculus), Q9QUQ5;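 active = B-score of calcium response area above 5 SD of library B-scores, with initial fluorescence ratio within 5 SD of library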
HEK293 MPD ctr = parental HEK293 membrane potential modulation, confirmation, counter-screen for TRPC6 modulator project, cell-based. membrane potential signal change, % at 10 µM. 2,400 tested, 51% active. membrane potential dye fluorescence. shares compounds with TRPC6 inh;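 active = membrane potential signal moves up or down beyond 5 SD from buffer-only wells, on both duplicate plates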
HEK293 MPD ctr 2 = parental HEK293 nonspecific activity of TRPC6 modulators, second screen | 2,400 tested, 14% active | inhibition, % at 10 µM | AID 488926 | membrane potential dye fluorescence; after compound, maximal acetylcholine stimulation | shares compounds with TRPC6 inh;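 active = membrane potential signal drops by more than 5 SD from the mean control signal, in both duplicate plates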
TRPC4/MOR mod = TRPC4 modulation by TRPC6 hit compounds, confirmation, selectivity assay for TRPC6 modulator project, cell-based, HEK293 TRPC4/mu-opioid, membrane potential dye, mouse; shares compounds with TRPC6 inh; membrane potential fluorescence; percent change from control (negative = decrease, positive = increase), % at 10 µM; 2,400 tested, 69% active;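 active = membrane potential signal moved up or down beyond 5 SD of buffer control wells, in both duplicate plates, actives on both sides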
TRPC4 ctr inh 2 = mouse TRPC4 off-target activity of TRPC6 modulators, second screen. 2,400 tested, 55% active. inhibition, % at 10 µM. HEK293 TRPC4/mu-opioid, membrane potential dye fluorescence; stimulated with maximal-effect DAMGO. shares compounds with TRPC6 inh;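 active = drop in membrane potential signal beyond 5 SD of the control wells in both duplicate plates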;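 also: TRPC4 counter screen for TRPC6 hits run under conditions tuned for TRPC6 not TRPC4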
TRPC6 inh conf = mouse TRPC6 channel inhibitors, confirmation, HEK293 cells, membrane potential dye, duplicate; 3,300 tested, 43% active; shares compounds with TRPC6 inh; inhibition, % at 10 µM; ACh-evoked depolarization;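 active = fluorescence ratio falls more than 5 SD below the full-stimulation control mean, in both duplicate runs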;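 also: integrated fluorescence ratio of peak minus minimum over baseline after agonist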
TRPC6 act conf = mouse TRPC6 channel activators, confirmation, HEK293 cells, membrane potential dye, duplicate; shares compounds with TRPC6 inh; HEK293-TRPC6 membrane potential dye fluorescence, FDSS; activation, % at 10 µM; 2,800 tested, 11% active; AID 488961, 2010;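 active = ratio signal rise beyond 5 SD above unstimulated control wells' mean, seen in both duplicate runs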
Large screens that a line does not name were inactive (follow-up assays come after a bar, where shown). This is a sample that favours compounds with a hit; in the whole collection about 2.3% have one here.

C=CCN1C(=O)N(c2ccc(Cl)cc2)C(=O)C1CC(=O)Nc1ccc(F)cc1 (centres undefined)	TRPC6 inh -5.79 | HEK293 MPD ctr -66.5% | HEK293 MPD ctr 2 inactive | TRPC4/MOR mod -16.5% | TRPC4 ctr inh 2 inactive | TRPC6 inh conf inactive | TRPC6 act conf inactive
COc1ccc(OCC(O)Cn2c(=N)n(Cc3ccccc3)c3ccccc32)cc1 (centres undefined)	none
COC(C(=O)N1CCC(CCC(=O)Nc2ccccc2)CC1)c1ccccc1 (centres undefined)	none
CC(=O)Nc1ccc(OCc2nnc(-c3ccc(Cl)cc3)o2)cc1	TRPC6 inh -6.3 | HEK293 MPD ctr inactive | HEK293 MPD ctr 2 inactive | TRPC4/MOR mod inactive | TRPC4 ctr inh 2 inactive | TRPC6 inh conf inactive | TRPC6 act conf inactive
CCOc1ccc(S(=O)(=O)Nc2cccc(C(=O)NCC(c3ccco3)N(C)C)c2)cc1 (centres undefined)	none
COC(CSc1nc(N)c2c3c(sc2n1)CN(C)CC3)OC	none
COc1ccc(OC)c(Nc2cc(C(=O)NCCCN3CCOCC3)c3ccccc3n2)c1	TRPC6 inh -5.54 | HEK293 MPD ctr inactive | HEK293 MPD ctr 2 inactive | TRPC4/MOR mod inactive | TRPC4 ctr inh 2 45.0% | TRPC6 inh conf inactive | TRPC6 act conf inactive
Cc1cccc(C)c1NC(=O)Cn1c(=O)n(CCCC(=O)NC2CCN(Cc3ccccc3)CC2)c(=O)c2ccccc21	none
CCn1cc(C(=O)OCc2ccc(F)cc2)c(=O)c2ccc(C)nc21	TRPC6 inh -10 | HEK293 MPD ctr -340% | HEK293 MPD ctr 2 84% | TRPC4/MOR mod -52% | TRPC4 ctr inh 2 65% | TRPC6 inh conf 64% | TRPC6 act conf inactive
CN1CCN(/N=C/c2nc(-c3cccc([N+](=O)[O-])c3)n3ccccc23)CC1	TRPC6 inh -5.2 | HEK293 MPD ctr -165% | HEK293 MPD ctr 2 inactive | TRPC4/MOR mod -30% | TRPC4 ctr inh 2 46% | TRPC6 inh conf 51% | TRPC6 act conf inactive
CCCc1nnc(NC(=O)CCC(=O)N2CCN(Cc3ccc(Cl)cc3)CC2)s1	none
CN(C)c1cc(N/N=C/c2ccccc2C(F)(F)F)nc(N(C)C)n1	TRPC6 inh -5.07 | HEK293 MPD ctr inactive | HEK293 MPD ctr 2 inactive | TRPC4/MOR mod inactive | TRPC4 ctr inh 2 inactive | TRPC6 inh conf inactive | TRPC6 act conf inactive
CCN(c1ccc(NC(=O)c2ccc(Cl)nc2)cc1)C(C)C	TRPC6 inh -6.5 | HEK293 MPD ctr inactive | HEK293 MPD ctr 2 inactive | TRPC4/MOR mod inactive | TRPC4 ctr inh 2 inactive | TRPC6 inh conf inactive | TRPC6 act conf inactive
